Test results: ChEMBL document CHEMBL1149311, “Synthesis and antitumor activity of methyltriazene prodrugs simultaneously releasing DNA-methylating agents and the antiresistance drug O(6)-benzylguanine” (J Med Chem, 2004)
pIC50: −log10 of the molar value. Blank lines part the entries; values can stand above or below the compound they belong to.

Columns and labels:
NCI-H460 [1] = test: Antitumor activity against human NCI-H460 cells at 100 uM relative to control; format: functional
Method in brief: (§1)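 NCI three-cell-line one-dose primary anticancer prescreen at 100 µM. Growth is expressed as % of untreated control cells, with the control taken as 100%.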

[2] = Half life of hydrolysis in deuterated phosphate buffer at pD 7.8; details: pH 7.8
MCF7 [3] = test: Antitumor activity against human MCF7 cells at 100 uM relative to control; format: functional; method in brief: as §1
SF-268 [4] = test: Antitumor activity against human SF268 cells at 100 uM relative to control; format: functional; method in brief: as §1
NCI [5] = test: Antitumor activity against human NCI CNS cancer cell line panel; format: functional, cell-based
Method in brief: (§2)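 Tested in the NCI in vitro disease-oriented human tumor cell screen. The endpoints are IC50 (molar concentration giving 50% growth inhibition), TGI (total growth inhibition) and LC50 (50% net cell death). The maximal concentration tested was 100 μM. Subpanel values are means of several individual cell lines.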

NCI [6] = test: Antitumor activity against human NCI breast cancer cell line panel; format: functional, cell-based; method in brief: as §2
NCI [7] = test: Antitumor activity against human NCI renal cancer cell line panel; format: functional, cell-based; method in brief: as §2
NCI [8] = test: Antitumor activity against human NCI leukemia cell line panel; format: functional, cell-based; method in brief: as §2
NCI [9] = test: Antitumor activity against human NCI colon cancer cell line panel; format: functional, cell-based; method in brief: as §2
carcinoma cell line = test: Antitumor activity against human NCI ovarian carcinoma cell line panel; format: functional, cell-based; method in brief: as §2
[10] = test system: Non-small cell lung cancer cell line; test: Antitumor activity against human NCI non-small cell lung cancer cell line panel; format: functional, cell-based; method in brief: as §2
NCI [11] = test: Antitumor activity against NCI human melanoma cell line panel; format: functional, cell-based; method in brief: as §2
NCI [12] = test: Antitumor activity against human NCI prostate cancer cell line panel; format: functional, cell-based; method in brief: as §2
NCI-H460 [13] = test: Antitumor activity against human NCI-H460 cells at 50 uM relative to control; format: functional
Method in brief: (§3)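 Tested in the NCI three-cell-line one-dose primary anticancer prescreen. The read-out is growth as % of untreated control cells (100%) at 50 μM.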

SF-268 [14] = test: Antitumor activity against human SF268 cells at 50 uM relative to control; format: functional; method in brief: as §3
MCF7 [15] = test: Antitumor activity against human MCF7 cells at 50 uM relative to control; format: functional; method in brief: as §3

half-life ([2]; deuterated phosphate buffer): 58.3 h
SMILES: CCOC(=O)N(C)/N=N/c1nc(OCc2ccccc2)c2nc[nH]c2n1
Activity (NCI-H460 [1]): 90%
Activity (MCF7 [3]): 103%
Activity (SF-268 [4]): 91%

SMILES: CN(/N=N/c1nc(OCc2ccccc2)c2nc[nH]c2n1)C(=O)Oc1ccccc1
Activity (NCI-H460 [1]): 87%
half-life ([2]; deuterated phosphate buffer): 19.2 h
Activity (MCF7 [3]): 107%
Activity (SF-268 [4]): 102%

SMILES: Cn1nnc2c(C(N)=O)ncn2c1=O [TEMOZOLOMIDE]
pIC50 (NCI [5]): 4.03
pIC50 (NCI [6]): 4.00
pIC50 (NCI [7]): 4.01
half-life ([2]; buffer): 0.417 h
pIC50 (NCI [8]): 4.10
TGI (NCI [8]): > 100 µM
CC50 (NCI [8]; read-out: LC50 (the source's name)): > 100 µM
pIC50 (NCI [9]): 4.00
pIC50 (carcinoma cell line): 4.04
pIC50 [10]: 4.00
pIC50 (NCI [11]): 4.01
pIC50 (NCI [12]): 4.00

half-life ([2]; deuterated phosphate buffer): 8.83 h
SMILES: CN(/N=N/c1nc(OCc2ccccc2)c2nc[nH]c2n1)C(=O)c1cccnc1

SMILES: COC(=O)c1ccc(OC(=O)N(C)/N=N/c2nc(OCc3ccccc3)c3nc[nH]c3n2)cc1
half-life ([2]; deuterated phosphate buffer): 2.45 h
Activity (NCI-H460 [13]): 53%
Activity (SF-268 [14]): 107%
Activity (MCF7 [15]): 116%

half-life ([2]; deuterated phosphate buffer): 16 h
SMILES: CN(/N=N/c1nc(OCc2ccccc2)c2nc[nH]c2n1)C(=O)c1ccc([N+](=O)[O-])cc1

SMILES: CN(/N=N/c1nc(OCc2ccccc2)c2nc[nH]c2n1)C(=O)Oc1ccc(S(N)(=O)=O)cc1
half-life ([2]; deuterated phosphate buffer): 2.82 h

SMILES: CC(=O)Nc1ccc(OC(=O)N(C)/N=N/c2nc(OCc3ccccc3)c3nc[nH]c3n2)cc1
half-life ([2]; deuterated phosphate buffer): 19.3 h

half-life ([2]; deuterated phosphate buffer): 38.3 h
SMILES: CN(/N=N/c1nc(OCc2ccccc2)c2nc[nH]c2n1)C(=O)c1ccccc1
Activity (NCI-H460 [1]): 93%
Activity (MCF7 [3]): 107%
Activity (SF-268 [4]): 79%

SMILES: CN(/N=N/c1nc(OCc2ccccc2)c2nc[nH]c2n1)C(=O)Oc1ccc(C(N)=O)cc1
half-life ([2]; deuterated phosphate buffer): 6.42 h

half-life ([2]; deuterated phosphate buffer): 58.3 h
SMILES: CC(=O)N(C)/N=N/c1nc(OCc2ccccc2)c2nc[nH]c2n1
Activity (NCI-H460 [1]): 89%
Activity (MCF7 [3]): 99%
Activity (SF-268 [4]): 78%
